High-throughput results (PubChem BioAssay)
SR-BI uptake up: SR-BI HDL lipid transfer activation; CHO ldlA[mSR-BI] cells, DiI-HDL uptake fluorescence, 3 h; 100 = double the neutral-control signal; activation, % at 12.5 µM; hit rate 0.096% among 320,000; AID 504775;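 active = mean replicate activation of at least 60% and every replicate at or above 60%; inconclusive = mean or all-replicate condition met, but not both; inactive = mean below 60% and not all replicates reaching 60%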;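 note: 0% = median plate neutral-control signal and 100% = twice that signal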
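Material – SR-BI-overexpressing, LDLR-lacking CHO cells · Medium – BSA-supplemented, HEPES-buffered Ham's F12, pH 7.4 · Doses – single concentration · Times – compound with DiI-HDL co-incubation, 3 h at 37 °C · Measured by – bottom-read fluorescence, 550/595 nm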
SR-BI DiI inh: inhibitors of mouse SR-BI mediated HDL lipid uptake. Q61009. ldlA[mSR-BI] CHO cells, DiI-HDL uptake fluorescence, 3 h. inhibition, % at 12.5 µM. hit rate 0.96% among 320,000. AID 488896;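 active = mean replicate inhibition of at least 70% and a set share of replicates each scoring 70 or more; inconclusive = meets just one of the two criteria; inactive = fails both criteria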;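 note: 0% = median of neutral control wells and 100% = median of positive control wells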
Neddyl block: inhibitors of human cullin neddylation. P61081+Q13564. TR-FRET cullin neddylation, biochemical. inhibition, % at 25 µM. hit rate 0.58% among 360,000. AID 651699; in the data active = inhibition above about 36%
Target sequence (P61081 whole entry, looked up): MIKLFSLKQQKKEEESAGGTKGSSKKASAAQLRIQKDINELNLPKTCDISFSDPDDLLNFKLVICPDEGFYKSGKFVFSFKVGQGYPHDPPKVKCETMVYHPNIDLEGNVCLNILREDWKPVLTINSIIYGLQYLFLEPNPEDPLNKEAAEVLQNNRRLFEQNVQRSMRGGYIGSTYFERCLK
Target sequence (Q13564 whole entry, looked up): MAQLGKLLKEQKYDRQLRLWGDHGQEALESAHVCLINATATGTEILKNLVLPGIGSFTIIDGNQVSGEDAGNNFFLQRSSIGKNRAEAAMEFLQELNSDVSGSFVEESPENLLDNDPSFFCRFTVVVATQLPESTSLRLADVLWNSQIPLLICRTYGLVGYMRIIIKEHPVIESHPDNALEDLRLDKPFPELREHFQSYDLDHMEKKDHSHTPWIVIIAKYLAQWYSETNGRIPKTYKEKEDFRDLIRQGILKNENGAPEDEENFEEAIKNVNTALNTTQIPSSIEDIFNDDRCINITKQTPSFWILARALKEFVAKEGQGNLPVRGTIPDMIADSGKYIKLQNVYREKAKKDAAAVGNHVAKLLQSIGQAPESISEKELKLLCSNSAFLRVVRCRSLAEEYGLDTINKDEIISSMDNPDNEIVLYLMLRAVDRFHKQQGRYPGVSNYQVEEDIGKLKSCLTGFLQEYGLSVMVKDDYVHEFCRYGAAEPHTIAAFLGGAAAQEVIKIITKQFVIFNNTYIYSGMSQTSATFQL
UBC13 polyUb: human UBC13 polyubiquitination inhibition; hit rate 0.47% among 330,000; UBC13 polyubiquitin chain formation, TR-FRET; inhibition, % at 20 µM; in the data active = inhibition above about 45%, passing the limit was not always enough; inconclusive = no clear call, values can overlap the other calls
Casp3 counter: counter-screen for UBC13 inhibitors: human caspase-3 inhibition; hit rate 4% among 1,400; shares compounds with UBC13 polyUb; Recombinant caspase-3, Caspase-Glo 3/7 luminescence, 60 min; inhibition, % at 20 µM; AID 488856;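 active = mean inhibition across replicates above about 26%, limit read from the data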;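 note: plate controls were DMSO with caspase-3 for no effect and DMSO wells lacking enzyme for full effect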
UBC13 confirm: confirmation of human UBC13 polyubiquitin inhibitors | shares compounds with UBC13 polyUb | UBC13 polyubiquitination, TR-FRET, biochemical | inhibition, % at 10 µM | hit rate 68% among 1,400; in the data active = inhibition above about 45%; inconclusive = no clear call, values can overlap the other calls
* hit, by the source's call. Rows were chosen to be rich in hits. Some 1.9% of all compounds tested hit in one or more screens of this group.

Screening Cc1ccc(NC(=O)c2ccc(N3CCCC3=O)cc2)cc1S(=O)(=O)N1CCCCC1 returned SR-BI uptake up -23.7, SR-BI DiI inh 23.7, Neddyl block -12.8 and UBC13 polyUb 5.4.
For COc1ccc(-c2cc(-c3cccs3)nc(OC)c2C#N)cc1OC the results were SR-BI uptake up -29.0, SR-BI DiI inh 29.0, UBC13 polyUb 49.8*, Casp3 counter -2.3 and UBC13 confirm 44.5.
O=C(N/N=C/c1ccc(Cl)cc1Cl)c1ccncc1 was read as SR-BI uptake up -22.2, SR-BI DiI inh 22.2, Neddyl block -14.7 and UBC13 polyUb -4.8.
Screening NS(=O)(=O)c1ccc2c(c1)C(=NO)c1cc(S(N)(=O)=O)ccc1-2 returned SR-BI uptake up 10.7, SR-BI DiI inh -10.7, Neddyl block 19.0 and UBC13 polyUb -13.4.
CC[C@@H](C)[C@H](CNC)NC[C@@H](Cc1cccc2ccccc12)NCCc1cccc(C(F)(F)F)c1 was read as SR-BI uptake up 38.0, SR-BI DiI inh -38.0, Neddyl block -25.6, UBC13 polyUb 59.9*, Casp3 counter -2.0 and UBC13 confirm 100.4*.
Screening COc1cccc(C2CC(OCCF)=CC(=O)O2)c1 (stereo not given) returned Neddyl block -9.9.
CCN1CCN(C(=O)CSc2cc(=O)n(CC)c3ccccc23)CC1 was read as SR-BI uptake up -1.4, SR-BI DiI inh 1.4, Neddyl block 7.1, UBC13 polyUb 46.6*, Casp3 counter -2.2 and UBC13 confirm inconclusive.
Screening CC(/C=N/NC(=O)c1sc(N)nc1C)=C\c1ccccc1 returned SR-BI uptake up -11.6, SR-BI DiI inh 11.6, Neddyl block 37.1, UBC13 polyUb 85.2*, Casp3 counter 42.7* and UBC13 confirm 96.1*.
For O=C1c2cc(Cl)ccc2OC2(CCNCC2)C12CC(c1ccc(Cl)cc1)=NO2 (stereo not given) the results were SR-BI uptake up -17.4, SR-BI DiI inh 17.5, Neddyl block -13.8, UBC13 polyUb 48.4*, Casp3 counter 2.7 and UBC13 confirm 41.4.
Screening COc1cccc(C#CC2=CC(=O)C[C@H](c3ccc(F)cc3)C2)c1 returned Neddyl block 6.4.
Cc1ccc(NC(=O)C[n+]2ccn(C3=C([O-])c4ccccc4C3=O)c2)cc1 was read as SR-BI uptake up -8.2, SR-BI DiI inh 8.2, Neddyl block -33.6, UBC13 polyUb 74.0*, Casp3 counter 3.9 and UBC13 confirm 65.3*.
`Cc1[nH]n(-c2ccccc2)c(=O)c1N=Nc1cccc([N+](=O)[O-])c1` gave SR-BI uptake up -43.0, SR-BI DiI inh 43.0, Neddyl block -7.0 and UBC13 polyUb -20.4.
For CN(C)c1ccc(S(=O)(=O)NCC(=O)NCCC2=CCCCC2)cc1[N+](=O)[O-] the results were SR-BI uptake up 22.3, SR-BI DiI inh -22.3, Neddyl block -48.7 and UBC13 polyUb -9.9.
`CN(C)CCCNC(=S)NCC(c1ccc(Cl)cc1Cl)c1c[nH]c2ccccc12` (stereo not given) gave SR-BI uptake up 18.7, SR-BI DiI inh -18.7, Neddyl block 0.2, UBC13 polyUb 60.1*, Casp3 counter 2.5 and UBC13 confirm 88.0*.
O=C(N/C=C/c1ccccc1)c1ccccc1 was read as SR-BI uptake up 4.0, SR-BI DiI inh -4.0, Neddyl block 0.8 and UBC13 polyUb -9.0.
For CC(C)C[C@@H]1CN=C(N)N1C[C@@H]1CCCN1C[C@H](C)N1C[C@@H](Cc2ccccc2)N(CCCC2CCCC2)C1=N the results were SR-BI uptake up 11.3, SR-BI DiI inh -11.3, Neddyl block -10.1, UBC13 polyUb 61.0*, Casp3 counter -5.0 and UBC13 confirm 64.4*.
For OCC[C@@H]1C[C@@H](O)[C@H](O)[C@]2(CCc3ccccc3CO2)O1 the results were SR-BI uptake up 8.2, SR-BI DiI inh -8.2, Neddyl block -6.5 and UBC13 polyUb -5.9.
`CC1CCN(S(=O)(=O)N2CCC(C(=O)NCc3ccc(F)cc3Cl)CC2)CC1` gave Neddyl block -4.5.
For CCN(Cc1ccccc1)C(=O)c1nn(-c2ccc(OC)cc2)c(=O)c2c1c1ccccc1n2C the results were SR-BI uptake up -6.2, SR-BI DiI inh 6.2, Neddyl block 2.2, UBC13 polyUb 45.2*, Casp3 counter -1.7 and UBC13 confirm inconclusive.
For COCCNC(=O)C1(C)CCN(C(=O)c2cccc(C)c2C)C1 (stereo not given) the results were Neddyl block 0.1.
Screening CCCCOc1ccc(Cl)cc1Nc1nc(NCCO)nc(N2CCCC2)n1 returned SR-BI uptake up -28.5, SR-BI DiI inh 28.5, Neddyl block -21.8, UBC13 polyUb 59.5*, Casp3 counter -3.5 and UBC13 confirm 19.3.
Screening COc1ccccc1CNC(=O)c1ccc2c(=O)n(CCCN3CCCC3=O)c(=S)[nH]c2c1 returned SR-BI uptake up 1.3, SR-BI DiI inh -1.3, Neddyl block -25.4, UBC13 polyUb 45.5*, Casp3 counter 2.9 and UBC13 confirm 43.2.
CN(c1nc2ccccc2nc1Cl)S(=O)(=O)c1ccccc1 was read as SR-BI uptake up -2.6, SR-BI DiI inh 2.6, Neddyl block -38.5 and UBC13 polyUb 4.2.
`Cc1ccc2[nH]c(O)c(N=NC(N)=S)c2c1` gave Neddyl block -34.0, UBC13 polyUb 79.2*, Casp3 counter -1.5 and UBC13 confirm 95.9*.
For O=C(NCC1CCN(Cc2cccc(Cl)c2)CC1)C1CCCN(c2ncnc3c2nc2n3CCCCC2)C1 (stereo not given) the results were SR-BI uptake up -37.4, SR-BI DiI inh 37.4, Neddyl block -0.4, UBC13 polyUb 93.4*, Casp3 counter -3.0 and UBC13 confirm 107.4*.
Screening CCc1cc2c(=O)n(-c3ccccc3)c(=S)[nH]c2s1 returned SR-BI uptake up -12.2, SR-BI DiI inh 12.2, Neddyl block -16.3, UBC13 polyUb 47.8*, Casp3 counter 1.6 and UBC13 confirm inconclusive.
CN(c1ccccc1)c1nc(N)c([N+](=O)[O-])c(Nc2ccccc2)n1 was read as SR-BI uptake up -22.5, SR-BI DiI inh 22.5, Neddyl block -18.0 and UBC13 polyUb 6.5.
COC(=O)c1ccc(COC(=O)c2ccc(CS(=O)(=O)c3ccc(C)cc3)cc2)cc1 was read as SR-BI uptake up -9.6, SR-BI DiI inh 9.6, Neddyl block 2.4 and UBC13 polyUb -2.8.
`NC(=S)N=Nc1c(O)[nH]c2ccccc12` gave SR-BI uptake up 11.4, SR-BI DiI inh -11.4, Neddyl block -20.1, UBC13 polyUb 62.8*, Casp3 counter 1.6 and UBC13 confirm 79.8*.
Cc1ccc(OCCCC(=O)Nc2ccc(S(=O)(=O)N3CCOCC3)cc2)cc1 was read as SR-BI uptake up 32.3, SR-BI DiI inh -32.3, Neddyl block 12.8, UBC13 polyUb 56.0*, Casp3 counter -2.6 and UBC13 confirm 37.0.
